Measurements reported in ChEMBL document CHEMBL3603756, “Synthesis and apoptotic activity of new pyrazole derivatives in cancer cell lines” (2015).
Active and inactive are the calls of the source. The rule behind the calls is not given here.

What was measured:
[1] = Cytotoxicity against human HCT8 cells assessed as cell viability at 50 ug/ml incubated for 24 hrs by MTS assay; type: functional; details: HCT-8, 24 h, read-out: Activity
In short: (§1)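 Cells were held at 37 °C, 5% CO2 in humid air. HEp-2 (5 x 10³/well) and HCT-8 (7 x 10³/well) grew in DMEM + 10% heat-inactivated FBS and got compound (binary dilutions) 24 h after seeding. THP-1 (5 x 10³ cells, RPMI-1640 + 10% FBS) were added directly to the dilutions. Exposure lasted 24 h. MTS (CellTiter 96 AQueous One) read-out was absorbance at 490 nm.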

HEp-2 [2] = experiment: Induction of cell cycle arrest in human Hep2 cells assessed accumulation at S phase at 50 ug/ml incubated for 24 hrs by propidium iodide staining based flow cytometry (reference value: 21.06%); type: functional
[3] = Reduction in PRKAA2 gene expression in human Hep2 cells at 10 ug/ml incubated for 24 hrs by real-time PCR method; type: functional, cell-based; details: HEp-2
In short: (§2)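 HEp-2 cells were treated 24 h at 10 or 50 µg/mL. Total RNA was extracted with Trizol, and 2 µg was reverse-transcribed. 50 ng cDNA went into TaqMan real-time PCR with beta-actin as endogenous control. Relative expression was calculated by the ∆∆CT method. Each experiment was run three times.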

HCT-8 [4] = experiment: Induction of apoptosis in human HCT8 cells assessed early apoptosis level at 50 ug/ml incubated for 24 hrs by annexin V-FITC and propidium iodide staining based flow cytometry (reference value: 0.75%); type: functional
THP-1 [5] = experiment: Cytotoxicity against human THP1 cells assessed as cell viability at 25 ug/ml incubated for 24 hrs by MTS assay; type: functional; details: THP-1, 24 h, read-out: Activity; in short: as §1
HCT-8 [6] = experiment: Induction of apoptosis in human HCT8 cells assessed necrosis level at 50 ug/ml incubated for 24 hrs by annexin V-FITC and propidium iodide staining based flow cytometry (reference value: 1.12%); type: functional
HEp-2 [7] = experiment: Induction of cell cycle arrest in human Hep2 cells assessed accumulation at G2/M phase at 50 ug/ml incubated for 24 hrs by propidium iodide staining based flow cytometry (reference value: 7.82%); type: functional
HEp-2 [8] = experiment: Induction of cell cycle arrest in human Hep2 cells assessed accumulation at S phase at 10 ug/ml incubated for 24 hrs by propidium iodide staining based flow cytometry (reference value: 21.06%); type: functional
THP-1 [9] = experiment: Cytotoxicity against human THP1 cells assessed as cell viability at 50 ug/ml incubated for 24 hrs by MTS assay; type: functional; details: THP-1, 24 h, read-out: Activity; in short: as §1
[10] = Cytotoxicity against human Hep2 cells assessed as cell viability at 25 ug/ml incubated for 24 hrs by MTS assay; type: functional; details: HEp-2, 24 h, read-out: Activity; in short: as §1
[11] = Cytotoxicity against human Hep2 cells assessed as cell viability at 50 ug/ml incubated for 24 hrs by MTS assay; type: functional; details: HEp-2, 24 h, read-out: Activity; in short: as §1
[12] = Cytotoxicity against human HCT8 cells assessed as cell viability at 25 ug/ml incubated for 24 hrs by MTS assay; type: functional; details: HCT-8, 24 h, read-out: Activity; in short: as §1
[13] = Reduction in PRKAA1 gene expression in human Hep2 cells at 10 ug/ml incubated for 24 hrs by real-time PCR method; type: functional, cell-based; details: HEp-2; in short: as §2
[14] = Reduction in PRKAA1 gene expression in human Hep2 cells at 50 ug/ml incubated for 24 hrs by real-time PCR method; type: functional, cell-based; details: HEp-2; in short: as §2
[15] = Cytotoxicity against human Hep2 cells assessed as cell viability at 12.5 ug/ml incubated for 24 hrs by MTS assay; type: functional; details: HEp-2, 24 h, read-out: Activity; in short: as §1
HEp-2 [16] = experiment: Induction of cell cycle arrest in human Hep2 cells assessed accumulation at G0/G1 phase at 10 ug/ml incubated for 24 hrs by propidium iodide staining based flow cytometry (reference value: 74.51%); type: functional
[17] = Reduction in PRKAA2 gene expression in human Hep2 cells at 50 ug/ml incubated for 24 hrs by real-time PCR method; type: functional, cell-based; details: HEp-2; in short: as §2
HEp-2 [18] = experiment: Induction of cell cycle arrest in human Hep2 cells assessed accumulation at G2/M phase incubated for 24 hrs by propidium iodide staining based flow cytometry; type: functional
HCT-8 [19] = experiment: Induction of apoptosis in human HCT8 cells assessed viable cells level at 50 ug/ml incubated for 24 hrs by annexin V-FITC and propidium iodide staining based flow cytometry (reference value: 93.3%); type: functional
HEp-2 [20] = experiment: Induction of cell cycle arrest in human Hep2 cells assessed accumulation at G2/M phase at 10 ug/ml incubated for 24 hrs by propidium iodide staining based flow cytometry (reference value: 7.82%); type: functional
[21] = Cytotoxicity against human HCT8 cells assessed as cell viability at 12.5 ug/ml incubated for 24 hrs by MTS assay; type: functional; details: HCT-8, 24 h, read-out: Activity; in short: as §1
HCT-8 [22] = experiment: Induction of apoptosis in human HCT8 cells assessed late apoptosis level at 50 ug/ml incubated for 24 hrs by annexin V-FITC and propidium iodide staining based flow cytometry (reference value: 4.8%); type: functional
THP-1 [23] = experiment: Cytotoxicity against human THP1 cells assessed as cell viability at 12.5 ug/ml incubated for 24 hrs by MTS assay; type: functional; details: THP-1, 24 h, read-out: Activity; in short: as §1
HEp-2 [24] = experiment: Induction of cell cycle arrest in human Hep2 cells assessed accumulation at G0/G1 phase at 50 ug/ml incubated for 24 hrs by propidium iodide staining based flow cytometry (reference value: 74.51%); type: functional
HEp-2 [25] = experiment: Reduction in livin protein levels in human Hep2 cells at 50 ug/ml incubated for 24 hrs by protein array method; type: functional, cell-based
HEp-2 [26] = experiment: Reduction in pro-caspase-3 levels in human Hep2 cells at 50 ug/ml incubated for 24 hrs by protein array method; type: functional, cell-based
HEp-2 [27] = experiment: Reduction in c-IAP1 levels in human Hep2 cells at 50 ug/ml incubated for 24 hrs by protein array method; type: functional, cell-based
HEp-2 [28] = experiment: Increase in caspase-8 levels in human Hep2 cells at 50 ug/ml incubated for 24 hrs by protein array method; type: functional, cell-based
HEp-2 [29] = experiment: Reduction in c-IAP2 levels in human Hep2 cells at 50 ug/ml incubated for 24 hrs by protein array method; type: functional, cell-based
HEp-2 [30] = experiment: Reduction in HSP27 protein levels in human Hep2 cells at 50 ug/ml incubated for 24 hrs by protein array method; type: functional, cell-based
HEp-2 [31] = experiment: Reduction in survivin protein levels in human Hep2 cells at 50 ug/ml incubated for 24 hrs by protein array method; type: functional, cell-based
HEp-2 [32] = experiment: Induction of apoptosis in human Hep2 cells assessed as increase in p53 S15/S46/S392 phosphorylation level at 50 ug/ml incubated for 24 hrs by protein array method; type: functional, cell-based
HEp-2 [33] = experiment: Increase in TRAIL-R2 protein expression in human Hep2 cells at 50 ug/ml incubated for 24 hrs by protein array method; type: functional, cell-based
HEp-2 [34] = experiment: Increase in TRAIL-R1 protein expression in human Hep2 cells at 50 ug/ml incubated for 24 hrs by protein array method; type: functional, cell-based
HEp-2 [35] = experiment: Increase in Fas/TNFRSF6 protein expression in human Hep2 cells at 50 ug/ml incubated for 24 hrs by protein array method; type: functional, cell-based
HEp-2 [36] = experiment: Reduction in HSP70 protein levels in human Hep2 cells at 50 ug/ml incubated for 24 hrs by protein array method; type: functional, cell-based
HEp-2 [37] = experiment: Reduction in XIAP levels in human Hep2 cells at 50 ug/ml incubated for 24 hrs by protein array method; type: functional, cell-based
HEp-2 [38] = experiment: Increase in cleaved-caspase-3 levels in human Hep2 cells at 50 ug/ml incubated for 24 hrs by protein array method; type: functional, cell-based
HEp-2 [39] = experiment: Increase in FADD protein expression in human Hep2 cells at 50 ug/ml incubated for 24 hrs by protein array method; type: functional, cell-based

Row | SMILES | viability at 50 µg/mL [1] | Activity (HEp-2 [2]) | Activity [3] | Activity (HCT-8 [4]) | viability at 25 µg/mL (THP-1 [5]) | Activity (HCT-8 [6]) | Activity (HEp-2 [7]) | Activity (HEp-2 [8]) | viability at 50 µg/mL (THP-1 [9]) | viability at 25 µg/mL [10] | viability at 50 µg/mL [11] | viability at 25 µg/mL [12] | Activity [13] | Activity [14] | viability at 12.5 µg/mL [15] | Activity (HEp-2 [16]) | Activity [17] | Activity (HEp-2 [18]) | Activity (HCT-8 [19]) | Activity (HEp-2 [20]) | also measured
1 | Cn1cc(C(=O)NC(=S)Nc2ccccc2I)cn1 | 91.8% | 18.14% | Active | 2.01% | 84% | 2.49% | 15.92% | 21.88% | 31.3% | 100% | 90% | 100% | Active | Active | 100% | 76.4% | Active | Dose-dependent effect | 91.8% | 6.86% | viability at 12.5 µg/mL [21]: 100%; Activity (HCT-8 [22]): 3.75%; viability at 12.5 µg/mL (THP-1 [23]): 100%; Activity (HEp-2 [24]): 67.6%
2 | Cn1cc(C(=O)NC(=S)Nc2ccc(I)cc2)cn1 | 93.3% | 24.79% | Active | 2.31% | 79.3% | 1.25% | 15.88% | 17.26% | 35.2% | 100% | 93% | 100% | Active | Active | 100% | 71.62% | Active | Dose-dependent effect | 93.3% | 11.98% | viability at 12.5 µg/mL [21]: 100%; Activity (HCT-8 [22]): 3.1%; viability at 12.5 µg/mL (THP-1 [23]): 100%; Activity (HEp-2 [24]): 74.24%
3 | Cc1cs/c(=N\C(=O)c2cnn(C)c2)n1-c1ccc(I)cc1 | 91.8% | 27.45% | Active | 2.91% | 86.9% | 1.41% | 25.92% | 23.56% | 37.2% | 100% | 90% | 100% | Active | Active | 100% | 66.94% | Active | Dose-dependent effect | 91.8% | 9.07% | Activity (HEp-2 [25]): Active; Activity (HEp-2 [26]): Active; Activity (HEp-2 [27]): Active; Activity (HEp-2 [28]): Active; Activity (HEp-2 [29]): Active; Activity (HEp-2 [30]): Active; Activity (HEp-2 [31]): Active; Activity (HEp-2 [32]): Active; Activity (HEp-2 [33]): Active; Activity (HEp-2 [34]): Active; Activity (HEp-2 [35]): Active; Activity (HEp-2 [36]): Active; Activity (HEp-2 [37]): Active; Activity (HEp-2 [38]): Active; Activity (HEp-2 [39]): Active; viability at 12.5 µg/mL [21]: 100%; Activity (HCT-8 [22]): 3.89%; viability at 12.5 µg/mL (THP-1 [23]): 99%; Activity (HEp-2 [24]): 50.7%
4 | Cn1cc(C(=O)/N=C2\SCC(C)(O)N2c2ccc(I)cc2)cn1 (stereo unspecified) | 90.2% | 27.01% | Active | 4.96% | 84.1% | 1.44% | 33.4% | 17.85% | 38.4% | 100% | 89% | 100% | Active | Active | 100% | 74.73% | Active | Dose-dependent effect | 90.2% | 14.92% | Activity (HEp-2 [25]): Active; Activity (HEp-2 [26]): Active; Activity (HEp-2 [27]): Active; Activity (HEp-2 [28]): Active; Activity (HEp-2 [29]): Active; Activity (HEp-2 [30]): Active; Activity (HEp-2 [31]): Active; Activity (HEp-2 [32]): Active; Activity (HEp-2 [33]): Active; Activity (HEp-2 [34]): Active; Activity (HEp-2 [35]): Active; Activity (HEp-2 [36]): Active; Activity (HEp-2 [37]): Active; Activity (HEp-2 [38]): Active; Activity (HEp-2 [39]): Active; viability at 12.5 µg/mL [21]: 100%; Activity (HCT-8 [22]): 3.37%; viability at 12.5 µg/mL (THP-1 [23]): 97%; Activity (HEp-2 [24]): 43.62%
